Source: ChEMBL document CHEMBL4190328, “Design, Synthesis, and Biological Evaluation of Tetrahydroisoquinoline-Based Histone Deacetylase 8 Selective Inhibitors” (ACS Med Chem Lett, 2017)
The source made the active and inactive calls. The rule behind the calls is not given here.

What was measured:
Histone deacetylase 1 = Histone deacetylase 1 (Homo sapiens, UniProt Q13547); experiment: Inhibition of recombinant full-length human C-terminal FLAG-His-tagged HDAC1 expressed in baculovirus infected Sf9 insect cells using Boc-L-Lys(Ac)-AMC as substrate preincubated for 5 mins followed by substrate addition measured after 35 mins by fluorescence assay
Chain of Histone deacetylase 1 (Q13547 whole entry): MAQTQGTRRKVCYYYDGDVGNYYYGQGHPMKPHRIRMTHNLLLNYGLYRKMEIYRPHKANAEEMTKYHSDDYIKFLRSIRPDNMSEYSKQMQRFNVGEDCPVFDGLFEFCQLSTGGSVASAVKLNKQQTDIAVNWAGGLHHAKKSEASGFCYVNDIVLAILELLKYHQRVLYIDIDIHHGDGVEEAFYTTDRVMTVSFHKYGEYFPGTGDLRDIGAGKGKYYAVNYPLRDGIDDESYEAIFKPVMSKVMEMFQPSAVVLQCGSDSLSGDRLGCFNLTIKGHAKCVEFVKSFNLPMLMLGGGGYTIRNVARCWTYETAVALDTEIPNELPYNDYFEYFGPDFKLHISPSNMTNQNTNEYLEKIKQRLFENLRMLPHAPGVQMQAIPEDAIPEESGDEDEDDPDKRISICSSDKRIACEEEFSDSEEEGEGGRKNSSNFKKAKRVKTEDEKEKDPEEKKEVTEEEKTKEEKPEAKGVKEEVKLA

Histone deacetylase 2 = Histone deacetylase 2 (Homo sapiens, UniProt Q92769); experiment: Inhibition of recombinant human full-length C-terminal His-tagged HDAC2 expressed in baculovirus infected Sf9 insect cells using Boc-L-Lys(Ac)-AMC as substrate preincubated for 5 mins followed by substrate addition measured after 35 mins by fluorescence assay
Chain of Histone deacetylase 2 (Q92769 whole entry, the tested form may be a part): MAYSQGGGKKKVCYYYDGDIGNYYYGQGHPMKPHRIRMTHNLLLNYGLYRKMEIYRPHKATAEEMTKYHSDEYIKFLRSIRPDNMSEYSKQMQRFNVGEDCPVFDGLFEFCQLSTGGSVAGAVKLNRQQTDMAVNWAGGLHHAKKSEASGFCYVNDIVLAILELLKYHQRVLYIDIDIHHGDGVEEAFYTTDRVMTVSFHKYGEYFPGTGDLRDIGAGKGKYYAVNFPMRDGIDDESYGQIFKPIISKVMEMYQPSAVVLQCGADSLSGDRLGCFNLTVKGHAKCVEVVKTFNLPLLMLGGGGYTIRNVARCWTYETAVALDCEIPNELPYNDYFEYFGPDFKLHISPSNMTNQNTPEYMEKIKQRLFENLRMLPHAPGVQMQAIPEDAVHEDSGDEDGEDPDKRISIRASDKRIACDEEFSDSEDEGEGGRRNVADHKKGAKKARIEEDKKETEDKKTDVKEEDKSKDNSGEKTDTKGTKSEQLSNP

[1] = molecular target: Histone deacetylase 3/Nuclear receptor corepressor 2 (HDAC3/NCoR2) (Homo sapiens, UniProt O15379); experiment: Inhibition of recombinant human full-length C-terminal His-tagged HDAC3 (395 to 489 residues)/human NCOR2 expressed in baculovirus infected Sf9 insect cells using Boc-L-Lys(Ac)-AMC as substrate pretreated for 5 mins followed by substrate addition measured after 35 mins by fluorescence assay
Chain of Histone deacetylase 3/Nuclear receptor corepressor 2 (HDAC3/NCoR2) (O15379 whole entry, the tested form may be a part): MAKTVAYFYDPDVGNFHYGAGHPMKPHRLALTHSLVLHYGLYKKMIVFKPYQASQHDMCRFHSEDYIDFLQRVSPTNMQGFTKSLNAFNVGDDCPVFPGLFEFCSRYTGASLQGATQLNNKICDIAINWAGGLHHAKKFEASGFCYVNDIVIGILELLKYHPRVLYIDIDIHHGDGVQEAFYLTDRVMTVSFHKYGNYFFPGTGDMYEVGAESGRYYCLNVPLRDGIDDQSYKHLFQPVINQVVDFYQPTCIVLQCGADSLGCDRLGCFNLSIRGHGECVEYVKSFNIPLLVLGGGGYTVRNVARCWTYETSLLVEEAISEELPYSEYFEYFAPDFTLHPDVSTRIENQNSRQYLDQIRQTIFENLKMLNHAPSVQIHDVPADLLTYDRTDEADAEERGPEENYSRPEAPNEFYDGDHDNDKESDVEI
Chain of Histone deacetylase 3/Nuclear receptor corepressor 2 (HDAC3/NCoR2) (Q9Y618 whole entry, further chain, the tested form may be a part): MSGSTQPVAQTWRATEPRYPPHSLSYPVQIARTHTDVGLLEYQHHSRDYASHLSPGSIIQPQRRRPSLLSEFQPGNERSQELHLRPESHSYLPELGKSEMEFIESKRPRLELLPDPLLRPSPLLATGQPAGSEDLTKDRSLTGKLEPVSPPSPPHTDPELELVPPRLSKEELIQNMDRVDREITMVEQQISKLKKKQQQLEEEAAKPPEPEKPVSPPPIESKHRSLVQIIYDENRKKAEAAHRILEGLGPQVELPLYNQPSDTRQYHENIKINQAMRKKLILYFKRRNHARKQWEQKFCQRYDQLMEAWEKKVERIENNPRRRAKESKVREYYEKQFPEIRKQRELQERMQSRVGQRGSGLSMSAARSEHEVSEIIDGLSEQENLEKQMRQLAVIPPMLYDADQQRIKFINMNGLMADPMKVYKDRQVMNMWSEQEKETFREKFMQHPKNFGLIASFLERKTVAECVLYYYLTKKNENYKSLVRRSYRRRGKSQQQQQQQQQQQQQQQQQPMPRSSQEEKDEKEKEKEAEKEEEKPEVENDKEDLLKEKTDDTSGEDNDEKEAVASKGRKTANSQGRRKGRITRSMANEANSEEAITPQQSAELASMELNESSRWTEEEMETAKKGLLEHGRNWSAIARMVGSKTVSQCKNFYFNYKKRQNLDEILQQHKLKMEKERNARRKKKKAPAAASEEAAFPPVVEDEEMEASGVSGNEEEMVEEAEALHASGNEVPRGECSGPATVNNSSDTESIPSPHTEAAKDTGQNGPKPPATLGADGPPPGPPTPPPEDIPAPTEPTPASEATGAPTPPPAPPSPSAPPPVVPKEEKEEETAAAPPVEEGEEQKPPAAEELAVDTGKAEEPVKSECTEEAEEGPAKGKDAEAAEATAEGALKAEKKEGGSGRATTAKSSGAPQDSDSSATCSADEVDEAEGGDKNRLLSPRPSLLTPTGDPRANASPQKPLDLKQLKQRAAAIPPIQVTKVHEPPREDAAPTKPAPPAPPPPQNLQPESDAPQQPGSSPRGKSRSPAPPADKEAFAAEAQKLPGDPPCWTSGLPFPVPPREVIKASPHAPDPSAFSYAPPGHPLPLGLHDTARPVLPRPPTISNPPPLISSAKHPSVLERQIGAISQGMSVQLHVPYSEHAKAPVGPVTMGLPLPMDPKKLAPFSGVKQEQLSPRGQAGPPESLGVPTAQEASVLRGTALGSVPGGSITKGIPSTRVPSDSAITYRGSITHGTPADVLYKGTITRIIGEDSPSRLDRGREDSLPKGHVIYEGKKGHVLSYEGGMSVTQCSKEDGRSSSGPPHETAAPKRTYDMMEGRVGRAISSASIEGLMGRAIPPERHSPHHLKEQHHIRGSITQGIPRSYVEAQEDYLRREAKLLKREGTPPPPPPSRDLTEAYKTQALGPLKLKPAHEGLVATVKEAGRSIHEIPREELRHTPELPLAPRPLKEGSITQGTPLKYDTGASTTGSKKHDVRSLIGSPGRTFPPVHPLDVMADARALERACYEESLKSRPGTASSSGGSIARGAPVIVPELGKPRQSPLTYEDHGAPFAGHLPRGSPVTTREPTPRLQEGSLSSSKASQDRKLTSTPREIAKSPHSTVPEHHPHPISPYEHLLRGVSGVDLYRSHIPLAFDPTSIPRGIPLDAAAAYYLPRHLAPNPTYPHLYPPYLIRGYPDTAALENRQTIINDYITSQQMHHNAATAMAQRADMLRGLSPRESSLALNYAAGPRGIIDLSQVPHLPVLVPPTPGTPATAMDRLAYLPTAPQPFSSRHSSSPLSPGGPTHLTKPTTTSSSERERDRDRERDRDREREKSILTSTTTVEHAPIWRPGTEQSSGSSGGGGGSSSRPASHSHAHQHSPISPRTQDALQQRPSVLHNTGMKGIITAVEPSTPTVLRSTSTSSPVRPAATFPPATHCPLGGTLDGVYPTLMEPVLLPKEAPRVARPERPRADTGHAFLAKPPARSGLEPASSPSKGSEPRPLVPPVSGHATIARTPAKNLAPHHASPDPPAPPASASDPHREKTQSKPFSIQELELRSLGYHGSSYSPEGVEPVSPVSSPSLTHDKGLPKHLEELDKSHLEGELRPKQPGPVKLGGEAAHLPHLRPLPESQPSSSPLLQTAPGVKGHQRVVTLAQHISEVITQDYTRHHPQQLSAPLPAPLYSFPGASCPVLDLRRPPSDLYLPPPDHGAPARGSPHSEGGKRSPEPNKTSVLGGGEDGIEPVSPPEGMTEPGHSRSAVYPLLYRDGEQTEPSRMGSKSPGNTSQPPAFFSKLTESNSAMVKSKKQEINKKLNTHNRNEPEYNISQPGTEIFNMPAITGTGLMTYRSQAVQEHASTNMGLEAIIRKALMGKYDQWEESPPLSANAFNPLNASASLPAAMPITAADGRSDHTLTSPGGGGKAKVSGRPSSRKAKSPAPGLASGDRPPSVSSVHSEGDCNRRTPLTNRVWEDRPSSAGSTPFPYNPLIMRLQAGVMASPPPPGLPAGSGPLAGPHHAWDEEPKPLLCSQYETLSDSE

Histone deacetylase 8 = molecular target: T1, Histone deacetylase 8 (Homo sapiens, UniProt Q9BY41); experiment: Inhibition of recombinant HDAC8 (unknown origin) expressed in Escherichia coli using fluor de Lys(R) as substrate pretreated for 5 mins followed by substrate addition measured after 35 mins by fluorescence assay
T1 sequence (Q9BY41 whole entry): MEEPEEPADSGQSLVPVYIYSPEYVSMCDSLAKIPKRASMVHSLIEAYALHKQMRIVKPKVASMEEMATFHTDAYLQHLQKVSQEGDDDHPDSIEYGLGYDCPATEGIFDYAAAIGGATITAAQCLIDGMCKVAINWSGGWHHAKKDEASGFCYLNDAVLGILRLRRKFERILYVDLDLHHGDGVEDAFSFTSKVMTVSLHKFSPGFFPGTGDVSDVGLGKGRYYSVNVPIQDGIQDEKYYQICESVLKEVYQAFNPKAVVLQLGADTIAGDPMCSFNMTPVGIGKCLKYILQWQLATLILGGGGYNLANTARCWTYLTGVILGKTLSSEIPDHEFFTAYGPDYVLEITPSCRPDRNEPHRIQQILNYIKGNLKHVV

[2] = molecular target: T2, Protein deacetylase HDAC6 (Homo sapiens) (UniProt Q9UBN7); experiment: Inhibition of recombinant human HDAC6 at 10 uM using fluorogenic HDAC substrate 3 by fluorescence assay relative to control
T2 sequence (whole entry): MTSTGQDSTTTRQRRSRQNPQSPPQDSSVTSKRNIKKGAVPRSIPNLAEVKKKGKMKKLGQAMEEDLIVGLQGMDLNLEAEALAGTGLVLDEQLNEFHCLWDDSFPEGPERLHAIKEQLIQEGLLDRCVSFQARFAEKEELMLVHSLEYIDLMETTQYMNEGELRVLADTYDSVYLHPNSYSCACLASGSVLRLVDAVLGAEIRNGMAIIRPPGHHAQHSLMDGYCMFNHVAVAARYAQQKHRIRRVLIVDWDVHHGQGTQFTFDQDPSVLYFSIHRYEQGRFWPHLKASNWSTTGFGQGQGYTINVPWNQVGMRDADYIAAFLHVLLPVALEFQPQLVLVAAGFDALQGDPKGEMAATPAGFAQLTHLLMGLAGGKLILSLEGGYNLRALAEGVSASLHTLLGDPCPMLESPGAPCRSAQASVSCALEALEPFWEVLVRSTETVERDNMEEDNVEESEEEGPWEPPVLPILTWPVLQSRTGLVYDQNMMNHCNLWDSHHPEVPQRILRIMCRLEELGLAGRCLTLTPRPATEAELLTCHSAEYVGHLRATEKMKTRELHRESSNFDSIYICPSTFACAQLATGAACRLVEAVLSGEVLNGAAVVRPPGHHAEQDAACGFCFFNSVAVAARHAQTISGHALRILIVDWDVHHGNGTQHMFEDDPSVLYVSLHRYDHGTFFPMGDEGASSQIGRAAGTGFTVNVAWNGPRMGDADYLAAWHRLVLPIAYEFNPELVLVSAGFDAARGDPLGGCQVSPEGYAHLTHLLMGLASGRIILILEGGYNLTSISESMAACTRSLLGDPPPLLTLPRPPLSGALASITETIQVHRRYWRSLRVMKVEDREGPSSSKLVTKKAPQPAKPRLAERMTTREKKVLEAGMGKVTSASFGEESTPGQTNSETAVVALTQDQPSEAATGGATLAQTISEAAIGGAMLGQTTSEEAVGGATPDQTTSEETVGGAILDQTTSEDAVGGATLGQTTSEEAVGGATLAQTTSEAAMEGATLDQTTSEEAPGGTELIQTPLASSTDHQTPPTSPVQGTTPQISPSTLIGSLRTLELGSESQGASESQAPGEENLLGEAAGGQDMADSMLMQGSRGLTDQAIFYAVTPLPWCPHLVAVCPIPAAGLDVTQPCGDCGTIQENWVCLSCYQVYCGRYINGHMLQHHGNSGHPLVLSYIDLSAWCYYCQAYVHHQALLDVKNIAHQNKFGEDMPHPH
Outline: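 HDAC6 activity was measured with test compound at 10 μM and reported as percent inhibition. Values are mean ± standard deviation of at least two independent experiments, rounded to two significant figures.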

SH-SY5Y [3] = experiment: Cytotoxicity against human SH-SY5Y cells expressing TP53 by CellTiter96 AQueous one solution cell proliferation assay; assay type: functional, cell-based
IMR-5 [4] = experiment: Cytotoxicity against human IMR5 cells expressing TP53 by CellTiter96 AQueous one solution cell proliferation assay; assay type: functional, cell-based
SK-N-AS = experiment: Cytotoxicity against human SK-N-AS cells expressing TP53 mutation by CellTiter96 AQueous one solution cell proliferation assay; assay type: functional, cell-based
Kelly = experiment: Cytotoxicity against human Kelly cells expressing TP53 mutation by CellTiter96 AQueous one solution cell proliferation assay; assay type: functional, cell-based
SH-SY5Y [5] = settings: Homo sapiens, at 10 µM
SH-SY5Y [6] = settings: Homo sapiens, at 10 µM; remark: listed apart in the source
Homo sapiens [7] = species: Homo sapiens; experiment: Selectivity ratio of IC50 for recombinant full-length human C-terminal FLAG-His-tagged HDAC1 expressed in baculovirus infected Sf9 insect cells to IC50 for recombinant HDAC8 (unknown origin) expressed in Escherichia coli
SH-SY5Y [8] = experiment: Cytotoxicity against human SH-SY5Y cells expressing TP53 at 10 uM supplemented with fresh medium containing compound every 3 days measured after 72 hrs by CellTiter96 AQueous one solution cell proliferation assay; assay type: functional, cell-based
SH-SY5Y [9] = experiment: Inhibition of class 1 HDAC in human SH-SY5Y cells assessed as increase in acetylation of histone H3 at 0.1 to 10 uM after 24 hrs by Western blot analysis; assay type: cell-based
Outline: (§1)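 SH-SY5Y cells were treated with the stated concentrations for 24 h. Lysates were analysed by Western blot for acetylated histone H3 and acetylated α-tubulin.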

SH-SY5Y [10] = experiment: Inhibition of class 2 HDAC in human SH-SY5Y cells assessed as increase in acetylation of alpha-tubulin at 0.1 to 10 uM after 24 hrs by Western blot analysis; assay type: cell-based; outline: as §1
Homo sapiens [11] = species: Homo sapiens; experiment: Selectivity ratio of IC50 for recombinant human full-length C-terminal His-tagged HDAC2 expressed in baculovirus infected Sf9 insect cells to IC50 for recombinant HDAC8 (unknown origin) expressed in Escherichia coli
Homo sapiens [12] = species: Homo sapiens; experiment: Selectivity ratio of IC50 for recombinant human full-length C-terminal His-tagged HDAC3 (395 to 489 residues)/human NCOR2 expressed in baculovirus infected Sf9 insect cells to IC50 for recombinant HDAC8 (unknown origin) expressed in Escherichia coli
SH-SY5Y [13] = experiment: Cytotoxicity against human SH-SY5Y cells expressing TP53 after 48 hrs by CellTiter96 AQueous one solution cell proliferation assay; assay type: functional, cell-based
Outline: (§2)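 Neuroblastoma cells were exposed to compound for 48 h and viability was read by MTS assay. Values are mean ± standard deviation of at least three independent experiments.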

IMR-5 [14] = experiment: Cytotoxicity against human IMR5 cells expressing TP53 after 48 hrs by CellTiter96 AQueous one solution cell proliferation assay; assay type: functional, cell-based; settings: IMR-5, 48 h; outline: as §2

Structure (SMILES) | IC50 (Histone deacetylase 1) [µM] | IC50 (Histone deacetylase 2) [µM] | IC50 [1] [µM] | IC50 (Histone deacetylase 8) [µM] | inhibition [2] [%] | also measured
CC(C)(C)c1ccc(C2c3ccccc3CCN2CCC(=O)NO)cc1 (stereo not given) | 18 | 29 | 29 | 0.48 | 30 | 
COc1ccc(Cn2ccc3ccc(C(=O)NO)cc32)cc1 |  |  |  |  |  | Activity (SH-SY5Y [3]): Active; Activity (IMR-5 [4]): Active; Activity (SK-N-AS): Active; Activity (Kelly): Active; inhibition (SH-SY5Y [5]): inactive; inhibition (SH-SY5Y [6]): inactive
O=C(CCNCc1ccccc1)NO | 50 | > 100 | 72 | > 100 |  | 
COc1ccc(C2c3ccccc3CCN2CCC(=O)NO)cc1 (stereo not given) | 27 | > 100 | > 100 | 0.082 | 21 | Ratio IC50 (Homo sapiens [7]): 330; Activity (SH-SY5Y [8]): Active; inhibition (SH-SY5Y [9]): inactive; inhibition (SH-SY5Y [10]): inactive
O=C(CCN1CCc2ccccc2C1c1ccc2ccccc2c1)NO (stereo not given) | 2.4 | 13 | 3.4 | 0.39 | 74 | 
O=C(CCCCCCN1CCc2ccccc2C1)NO | 0.098 | 0.33 | 0.097 | 1.9 | 97 | 
O=C(CCCCCCNCc1ccccc1)NO | 0.34 | 3.1 | 0.43 | 1.8 |  | 
O=C(CCN1CCc2ccccc2C1C1CCCCC1)NO (stereo not given) | > 100 | > 100 | 75 | 6.7 | 32 | 
O=C(CCCCNCc1ccccc1)NO | 14 | 58 | 22 | 10 |  | 
O=C(CCN1CCc2ccccc2C1)NO | 57 | > 100 | 98 | 19 | 31 | 
O=C(CCCCN1CCc2ccccc2C1c1ccccc1)NO (stereo not given) | 0.77 | 2.7 | 0.81 | 0.044 | 93 | Ratio IC50 (Homo sapiens [7]): 18; Ratio IC50 (Homo sapiens [11]): 61; Ratio IC50 (Homo sapiens [12]): 18
O=C(CN1CCc2ccccc2C1c1ccccc1)NO (stereo not given) | > 100 | > 100 | > 100 | 19 | 17 | 
O=C(CCN1CCc2ccccc2C1c1cccc(C(F)(F)F)c1)NO (stereo not given) | 37 | > 100 | > 100 | 0.34 | 17 | 
O=C(CCN1CCc2ccccc2C1c1ccccc1)NO (stereo not given) | 4.4 | 40 | 10 | 0.95 | 35 | 
O=C(CCN1CCc2ccccc2C1c1ccc(C(F)(F)F)cc1)NO (stereo not given) | 18 | > 100 | 27 | 0.19 | 26 | 
O=C(CCN(Cc1ccccc1)Cc1ccccc1)NO | 33 | > 100 | 52 | 1.4 |  | Ratio IC50 (Homo sapiens [7]): 24; Ratio IC50 (Homo sapiens [11]): > 71; Ratio IC50 (Homo sapiens [12]): 37
COc1cccc(C2c3ccccc3CCN2CCC(=O)NO)c1 (stereo not given) | 13 | 69 | 34 | 0.11 | 27 | 
O=C(CCCCN(Cc1ccccc1)Cc1ccccc1)NO | 1.8 | 5.4 | 1.4 | 1.9 |  | 
O=C(CCN1CCc2ccccc2C1c1ccc(-c2ccccc2)cc1)NO (stereo not given) | 7.3 | 47 | 38 | 0.055 | 39 | Ratio IC50 (Homo sapiens [7]): 135; EC50 (SH-SY5Y [13]): 0.76 µM; EC50 (IMR-5 [14]): 5.8 µM; inhibition (SH-SY5Y [9]): inactive; inhibition (SH-SY5Y [10]): inactive
CCOc1ccc(C2c3ccccc3CCN2CCC(=O)NO)cc1 (stereo not given) | 24 | 99 | > 100 | 0.21 | 5.7 | 
O=C(CCCCCCN(Cc1ccccc1)Cc1ccccc1)NO | 1.1 | 2.7 | 1.1 | 4 |  | 
